Screens from PubChem.
PLC-beta3 inh = blocks human PLC-beta3 enzyme activity; Q01970; Purified PLC-beta3, fluorogenic substrate, fluorescence; inhibition, % at 12.2 µM; 370,000 compounds, 0.18% hits; AID 720704; in the data active = inhibition above about 11%
UCH37 inh = inhibitors of human deubiquitinating enzyme UCH37; Q9Y5K5; purified proteasome/UCH37, Ub-AMC cleavage fluorescence; inhibition, % (no concentration beside the values); 330,000 compounds, 0.33% hits; AID 588478;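 active = mean inhibition over replicate wells above about 20%, limit read from the data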
Target sequence (Q9Y5K5 whole entry, looked up): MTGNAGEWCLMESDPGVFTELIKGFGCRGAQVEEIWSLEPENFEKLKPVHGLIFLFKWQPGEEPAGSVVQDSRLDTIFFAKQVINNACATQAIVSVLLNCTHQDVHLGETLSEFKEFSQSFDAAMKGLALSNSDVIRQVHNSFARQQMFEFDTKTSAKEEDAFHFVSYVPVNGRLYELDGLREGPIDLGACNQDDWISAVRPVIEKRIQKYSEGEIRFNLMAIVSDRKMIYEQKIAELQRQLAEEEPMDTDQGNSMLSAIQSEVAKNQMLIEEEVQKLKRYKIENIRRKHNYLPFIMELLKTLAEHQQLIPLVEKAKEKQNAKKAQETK
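System: Proteasome-associated human UCH37 deubiquitinase; Input: 0.15 nM proteasome in added enzyme buffer; Also added: Ub-AMC substrate from 1 µM stock; Incubation: 30 min compound-proteasome preincubation then 25 min substrate reaction, room temperature; Detection: fluorescence, ex 355 nm, em 460 nm; Read-out: % inhibition of Ub-AMC cleavage fluorescence; Benchmarks: no-proteasome and no-compound wells.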
Rpn11 block = inhibitors of human proteasome Rpn11; human 26S proteasome, Ub4-pepOG fluorescence polarization; 20S core pre-blocked with epoxomicin; inhibition, % at 20 µM; 360,000 compounds, 0.59% hits; AID 588493;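 active = inhibition at 20 µM, scaled to each plate's controls, above about 33%, limit read from the data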
Target sequence (O00487 whole entry, looked up): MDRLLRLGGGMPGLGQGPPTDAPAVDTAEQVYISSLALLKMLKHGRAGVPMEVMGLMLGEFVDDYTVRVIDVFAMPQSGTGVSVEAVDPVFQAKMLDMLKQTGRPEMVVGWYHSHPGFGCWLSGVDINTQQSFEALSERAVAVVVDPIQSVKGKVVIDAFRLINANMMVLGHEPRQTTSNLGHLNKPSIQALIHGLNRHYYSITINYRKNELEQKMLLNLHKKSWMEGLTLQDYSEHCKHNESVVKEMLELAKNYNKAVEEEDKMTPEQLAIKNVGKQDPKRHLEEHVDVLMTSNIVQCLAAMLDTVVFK
PLC-gamma1 inh = inhibitors of human phospholipase C gamma1 | inhibition, % at 12.2 µM | 370,000 compounds, 0.84% hits | P19174 | purified PLC-gamma1, fluorogenic substrate, fluorescence; in the data active = inhibition above about 9.5%
A number is an active result; i = inactive; nt = no result given. Shown are actives, neighbours in structure and some others; about 1.7% of the full set was active somewhere.

SMILES	PLC-beta3 inh	UCH37 inh	Rpn11 block	PLC-gamma1 inh
CCC(C)S(=O)(=O)c1snnc1C (stereo not drawn)	i	31	i	i
O=C(Cc1ccc(F)cc1)N1CCC(CC2CC(c3ccc(Cl)cc3)=NO2)(C(=O)NCC2CCCCC2)CC1 (stereo not drawn)	i	38.7	i	i
O=C(O)c1ccc2c(c1)C(=O)N(CCC1=CCCCC1)C2=O	i	i	i	12.9
CC1=NC(=O)C(N=Nc2ccccc2C(=O)O)N1c1ccccc1 (stereo not drawn)	i	21	i	i
O=C(NN=Cc1ccco1)c1cc(-c2ccc(Br)s2)[nH]n1	nt	i	nt	nt
Cc1cccc(N2C(=O)N3[C@H]4c5ccccc5OC[C@@H]4[C@@H](c4ccccc4)[C@@]3(C)C2=O)c1	i	26.2	i	i
C=C(C)C1CCC(C)=C1CC(C)(C)/C=N\n1cnnc1 (stereo not drawn)	i	nt	i	i
CCOC(=O)Cn1nnc(-c2ccc([N+](=O)[O-])cc2)n1	i	i	i	9.6
CC(=NNC(=O)CSCc1cccc(Br)c1)c1ccc([N+](=O)[O-])cc1	nt	i	nt	nt
CC(C)(C)OC(=O)CNC(=O)c1[nH]cnc1C(=O)NCC(=O)OCc1ccccc1	i	31	i	i
CC1=C(C#N)c2nc(N)c(C#N)c(C)c2/C1=C\c1ccc(-c2ccccc2C(=O)O)o1	i	22	i	i
COC(=O)c1cccc(NC(=O)c2ccc[n+]([O-])c2)c1	i	i	i	10.7
Cn1nc(-c2ccc(Cl)cc2)nc2c(=O)n(C)c(=O)nc1-2	nt	91.9	nt	nt
CCOc1cc(C=NNC(=O)c2cccnc2)ccc1OCC(N)=O	nt	i	nt	nt
O=C1C2C(C(=O)N1N=Cc1ccc([N+](=O)[O-])o1)C1C=CC2C12CC2 (stereo not drawn)	nt	i	nt	nt
COc1ccc(NS(=O)(=O)c2cn(C)cn2)cc1	i	i	i	i
Cn1cccc1/C=C1\SC(=S)N(Nc2ccccc2)C1=O	i	i	nt	i
O=C(NN=Cc1ccc(Cl)cc1Cl)C(=O)NC1CC1	nt	i	nt	nt
COc1cccc(C(=O)NCCC2=CCCCC2)c1	i	24.6	i	i
COc1cc(NC(=O)CCCn2c(=S)[nH]c3ccccc3c2=O)cc(OC)c1OC	i	i	i	i
CCOC(=O)/C(C#N)=C/C=C1/C=CC=CN1C	i	20	i	i
CC(=O)NS(=O)(=O)c1ccc(Nc2ccc([N+](=O)[O-])c3nonc23)cc1	i	25.0	i	i
CCOC(=O)c1c(C)nc2c(c1-c1ccccc1)C(=O)c1ccccc1-2	i	i	i	i
COc1cc(-c2nc3ccccn3c2N=Cc2cc(OC)c(O)cc2Cl)ccc1O	nt	i	nt	nt
O=[N+]([O-])c1cc(C=Nn2cnnc2)ccc1N1CCCC1	nt	21.4	nt	nt
SMILES	PLC-beta3 inh	UCH37 inh	Rpn11 block	PLC-gamma1 inh
Cc1[nH]n(-c2ccccc2)c(=O)c1C(c1cccc([N+](=O)[O-])c1)c1c(C)[nH]n(-c2ccccc2)c1=O	i	i	i	12.7
COc1cc(C=NNC(=O)c2[nH]nc3c2CCc2ccccc2-3)ccc1O	nt	i	nt	nt
O=C(NCCc1ccccc1)c1ccnc(C=NO)c1	nt	i	nt	nt
O=C(O)c1cccc(Cn2c(Cl)c(C=NNC(=O)c3cc4ccccc4cc3O)sc2=O)c1	nt	22	nt	nt
CCOC(=O)C1CCN(C(=O)COC(=O)c2ccc(Br)o2)CC1	i	i	i	i
O=[N+]([O-])c1ccc(N/N=C/c2ccc(O)c(O)c2O)c(S(=O)(=O)N2CCOCC2)c1	i	nt	i	11
COc1cccc(C=Nn2nnc3c(cnn3-c3ccccc3)c2=O)c1	nt	i	nt	nt
O=C(CSc1nccn1-c1ncc(C(F)(F)F)cc1Cl)c1ccc(Cl)cc1	i	31	i	i
O=C(NCCC1=CCCCC1)C1CCN(S(=O)(=O)c2cnc[nH]2)CC1	i	20	i	i
O=C(Nc1ccc(F)cc1)Nc1ccc(Oc2ncnc3cc(Cl)ccc23)nc1	i	i	i	i
Cc1ccc(NC(=S)C2=C(O)c3sccc3N(C)S2(=O)=O)cc1	i	24.0	i	i
COc1ccc(C2=NN3C(C2)c2ccccc2OC3c2cccs2)cc1 (stereo not drawn)	i	i	40.3	i
O=C1C(Cl)=C(NCCN2CCCCC2)C(=O)c2ccccc21	nt	41	i	nt
O=C(C[n+]1ccccc1)NN=Cc1ccc(O)cc1	nt	i	nt	nt
CC1=C(C#N)C(=O)NC(=O)/C1=C\c1ccc(-c2ccc(C)cc2[N+](=O)[O-])o1	i	i	i	i
O=C(CN1CCN(Cc2ccccc2Cl)CC1)NN=C/C=C\c1ccccc1[N+](=O)[O-]	nt	i	nt	nt
C(=NN(Cc1ccccc1)c1ccccc1)c1ccco1	nt	i	nt	nt
COc1ccc2c(c1)CCC1C2=NN(/C(C)=C\C(C)=O)C1c1ccc(F)cc1 (stereo not drawn)	i	i	51	i
Cc1ccc(NC2CCCN(C(=O)CCN3CCCCO3)C2)cc1C (stereo not drawn)	i	i	i	12
CCOC(=O)c1c(N=CC2=C(O)CC(C)(C)CC2=O)sc2c1CCCC2	nt	i	nt	nt
COc1ccc(C=NNC(=O)C2COc3ccccc3O2)cc1O (stereo not drawn)	nt	i	nt	nt
COc1ccc(OCC(=O)NN=Cc2cccc3cccnc23)cc1	nt	i	nt	nt
COc1cc(C=NNC(=O)c2ccncc2)ccc1OC(=O)c1cc(OC)c(OC)c(OC)c1	nt	i	nt	nt
CCOC(=O)C1CCN(C(c2cc3ccc(C)c(C)c3[nH]c2=O)c2nnnn2C2CCCCC2)CC1 (stereo not drawn)	i	i	31	i
COc1ccc(N=Cc2c(O)[nH]c3ccccc23)cc1	i	i	i	i
SMILES	PLC-beta3 inh	UCH37 inh	Rpn11 block	PLC-gamma1 inh
COc1ccc(C=NNC(=O)Cc2n[nH]c(=O)[nH]c2=O)cc1	nt	i	nt	nt
Nc1nnc2c(n1)CCCC2	i	21.1	i	i
CCOC(=O)/C(C#N)=C\c1cn(C)c2ccccc12	i	i	i	i
Cc1ccc(CN2CCCC(C(=O)N3CCCC3)C2)cc1 (stereo not drawn)	i	i	i	i
CCCN1C(=O)C2(C(C(=O)c3ccc(C)o3)=C(O)C(=O)N2CCCN2CCOCC2)c2ccccc21 (stereo not drawn)	nt	20.8	i	nt
Cc1cccc(NC2=CC(=NS(=O)(=O)c3cccs3)c3ccccc3C2=O)c1	nt	50.2	nt	nt
C#CCNC(=O)C1=C[C@@H](c2ccc(Br)cc2)[C@H](CCCO)[C@@H](OCC)O1	i	24	i	i
CCOc1ccccc1C=NNc1nc2ccccc2o1	nt	i	nt	nt
CC1=C(C)C(=NOC(=O)c2cccc([N+](=O)[O-])c2)C=CC1=O	nt	i	nt	nt
COc1ccc(Br)cc1C=NN1C(=O)CSC1=S	nt	i	nt	nt
COc1ccc(/C(O)=C2/C(=O)C(=O)N(CCCN(C)C)C2c2ccc(Cl)cc2)cc1OC (stereo not drawn)	i	23.9	i	i
CC(C)c1cccc(-c2ccc3c(c2)S(=O)(=O)c2cccc(C(=O)NC4CCCC4)c2C3=O)c1	i	i	i	i
Cc1ccccc1OCc1nc2ccccc2c(=O)n1N=Cc1ccco1	nt	i	nt	nt
COC(=O)c1sccc1NC(=O)c1ccc(C#N)cc1	nt	i	60.8	nt
Nc1ccc2c(c1)Cc1cc([N+](=O)[O-])ccc1-2	i	29.2	i	i
